Bioassay records (PubChem BioAssay)
CHOP UPR activ – activators of apoptotic CHOP UPR arm, primary screen, cell-based, CHO-CHOP luciferase reporter, luminescence, uHTS; 330,000 tested, 0.34% active; UPR activation; percent of tunicamycin response over DMSO baseline; activation, % at 10 µM;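 active means at 10 µM dose, activation of 40% or more, normalized to positive control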;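 further: 100% = tunicamycin at 10 µg/mL and 0% = DMSO alone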
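Material: CHO-CHOP cells, stable luciferase reporter of PERK-eIF2a-CHOP signalling; quantity: 500 reporter cells seeded per well; buffer or medium: F12 medium containing 10% fetal bovine serum; compound: one dose, 10 µM in 0.5% DMSO; incubation: 6 h compound treatment, 37 °C; measured by: Steady-Glo luciferase luminescence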
Mdm2 MdmX PPI – inhibitors of human Mdm2-MdmX association, primary screen, cell-based, luminescence, split luciferase, SaOS-2, uHTS; Protein Mdm4 (Homo sapiens) + E3 ubiquitin-protein ligase Mdm2 (Homo sapiens), …; AID 485346, 2010; inhibition, % at 8 µM; SaOS-2 split-luciferase Mdm2/MdmX complementation; 330,000 tested, 3% active;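 active means inhibition of at least 50% at 8 µM in the primary screen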
Target sequence (O15151 whole entry, looked up): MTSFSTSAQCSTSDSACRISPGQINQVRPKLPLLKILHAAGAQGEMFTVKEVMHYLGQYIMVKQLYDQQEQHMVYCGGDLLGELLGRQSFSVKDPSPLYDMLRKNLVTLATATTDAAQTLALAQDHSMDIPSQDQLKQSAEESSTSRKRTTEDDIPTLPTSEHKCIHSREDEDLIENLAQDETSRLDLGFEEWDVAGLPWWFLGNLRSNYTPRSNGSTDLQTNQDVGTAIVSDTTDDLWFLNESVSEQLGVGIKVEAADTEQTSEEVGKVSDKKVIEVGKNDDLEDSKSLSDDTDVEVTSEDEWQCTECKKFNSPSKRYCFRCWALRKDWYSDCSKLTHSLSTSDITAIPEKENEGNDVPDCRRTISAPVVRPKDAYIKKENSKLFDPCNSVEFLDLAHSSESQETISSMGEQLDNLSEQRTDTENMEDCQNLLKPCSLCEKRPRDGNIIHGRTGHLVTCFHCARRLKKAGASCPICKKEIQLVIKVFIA
Target sequence (Q00987 whole entry, looked up): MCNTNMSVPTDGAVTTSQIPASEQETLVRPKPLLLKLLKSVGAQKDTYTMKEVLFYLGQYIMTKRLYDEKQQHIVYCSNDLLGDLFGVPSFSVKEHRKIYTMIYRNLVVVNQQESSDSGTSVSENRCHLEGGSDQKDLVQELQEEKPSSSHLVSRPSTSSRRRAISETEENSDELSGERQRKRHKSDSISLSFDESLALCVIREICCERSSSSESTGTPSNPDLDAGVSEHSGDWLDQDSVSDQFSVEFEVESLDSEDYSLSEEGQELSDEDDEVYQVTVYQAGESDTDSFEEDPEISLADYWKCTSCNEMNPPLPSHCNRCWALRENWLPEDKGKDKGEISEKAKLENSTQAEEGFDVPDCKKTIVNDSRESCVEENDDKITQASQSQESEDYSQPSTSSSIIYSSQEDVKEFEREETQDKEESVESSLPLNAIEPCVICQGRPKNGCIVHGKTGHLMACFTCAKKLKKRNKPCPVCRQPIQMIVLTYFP
CSC inhib – cancer stem cell viability inhibitors, primary screen, luminescence. cancer stem cell-like cells viability. 300,000 tested, 1.1% active. inhibition, % at 7.5 µM; in the data active means inhibition above about 75%; tested in HMLE shEcad cells
T cruzi inh – inhibitors of intracellular T. cruzi growth, primary screen, luminescence, NIH3T3 host cells | T. cruzi beta-gal in NIH3T3, 90 h | inhibition, % (test concentration not listed) | 300,000 tested, 1.4% active;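 active means mean inhibition across valid replicates above about 55%, limit read from the data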;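 further: signal also drops with host cell toxicity which is not excluded here; 0% = plate median of DMSO wells and 100% = zero luminescence signal; higher percent means less beta-gal luminescence so fewer parasites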
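Assay system: NIH/3T3 fibroblasts plus reporter T. cruzi. Amount: NIH/3T3 cells, 5,000 per well. Buffer or medium: DMEM, 2% fetal bovine serum. Doses: compound pinned at 50 nL/well, DMSO. Schedule: ≥90 h infection period, 3 h prior cell attachment. Signal: luminescent β-galactosidase signal after 60 min lysis. Read-out: parasite load inhibition, %.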
UPR XBP1 act – activators of adaptive XBP1 UPR arm, primary screen, cell-based, CHO-XBP1 luciferase reporter, luminescence, uHTS. IRE1-XBP1 UPR activation; percent of tunicamycin response, DMSO as zero. activation, % at 20 µM. AID 463104, 2010. 330,000 tested, 0.33% active;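 active means versus positive control, 20 µM dose yields 30% or more activation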;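 further: 100% = tunicamycin at 10 µg/mL and 0% = DMSO only wells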
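incubation = overnight seeding at 37 °C, 6 h compound treatment at 37 °C | assay system = CHO-XBP1 cells stably carrying IRE1-XBP1-driven luciferase reporter | input = 1000 cells per well | detection = luciferase luminescence | dosing = single point, 20 µM final compound, 1% DMSO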
Beta cell apopt – inhibitors of cytokine-induced beta cell apoptosis, primary screen, luminescence | INS-1E cytokine-induced death, ATP luminescence, 48 h; percent of positive-control rescue, neutral wells zero | protection from apoptosis, % (test concentration not listed) | 300,000 tested, 0.8% active | AID 435005, 2010;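 active means Every replicate reaches about 75%, or at least half do and their mean reaches it too, limit read from the data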;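 further: 0% = cytokine-treated negative control wells and 100% = positive control rescue; higher means more ATP so stronger rescue from cytokine killing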
Active calls of the source: *. Compounds with a hit are over-represented: about 5% of the library has one in this group of screens.

CC(C(=O)N1CCc2ccccc21)N1CCN(Cc2ccccc2)CC1 (centres undefined) was read as CHOP UPR activ 0, Mdm2 MdmX PPI 24, CSC inhib -8, T cruzi inh 56*, UPR XBP1 act 0 and Beta cell apopt -6.
COc1cc(OC)cc(C(=O)NCCNc2nc3cc(C)cc(C)c3cc2C#N)c1 was read as CHOP UPR activ -1, Mdm2 MdmX PPI 20, CSC inhib 77*, T cruzi inh 6, UPR XBP1 act 5 and Beta cell apopt 8.
`Cc1cc2ccccc2n1CCNC(=O)COc1ccccc1` gave CHOP UPR activ 0, Mdm2 MdmX PPI 20, CSC inhib 5, T cruzi inh 58*, UPR XBP1 act -6 and Beta cell apopt 4.
Screening O=S(=O)(NCCC1=CCCCC1)c1ccc(F)cc1 returned CHOP UPR activ 1, Mdm2 MdmX PPI 22, CSC inhib -3, T cruzi inh inconclusive and UPR XBP1 act -5.
`CCOC(=O)NC(=O)/C(C#N)=N\Nc1ccc(Cl)cc1` gave CHOP UPR activ 1, Mdm2 MdmX PPI -14, CSC inhib -7, T cruzi inh 5 and UPR XBP1 act 2.
Screening NC(N)=N/N=C/c1cccc(Cl)c1Cl returned CHOP UPR activ 0, Mdm2 MdmX PPI 20, CSC inhib 1, T cruzi inh 55*, UPR XBP1 act 1 and Beta cell apopt 12.
O=C1CCc2cc(S(=O)(=O)NCCC(=O)NC3CCCCC3)ccc2N1 was read as CHOP UPR activ 0, Mdm2 MdmX PPI 3, CSC inhib -20, T cruzi inh -15, UPR XBP1 act -4 and Beta cell apopt 2.
For CN(C1=C(NC(=O)c2ccccc2)C(=O)c2ccccc2C1=O)C1CCS(=O)(=O)C1 (centres undefined) the results were CHOP UPR activ -7, Mdm2 MdmX PPI 21, CSC inhib 14, T cruzi inh 37, UPR XBP1 act -4 and Beta cell apopt 97*.
Screening CCCCN1/C(=C/c2cccc[n+]2C)Sc2cc(NC(C)=O)ccc21 returned CHOP UPR activ -2, Mdm2 MdmX PPI 10, CSC inhib -11, T cruzi inh 13, UPR XBP1 act -4 and Beta cell apopt 25.
Screening OCCN1CCN(c2ncnc3c2c(-c2ccccc2)cn3-c2ccc(F)cc2)CC1 returned CHOP UPR activ 0, Mdm2 MdmX PPI 25, T cruzi inh 21, UPR XBP1 act 6 and Beta cell apopt -7.
For CC(=O)c1c(C)[nH]c(C(=O)OCCCCN2C(=O)c3ccccc3C2=O)c1C the results were CHOP UPR activ 8, Mdm2 MdmX PPI 29, CSC inhib -1, T cruzi inh -8, UPR XBP1 act 2 and Beta cell apopt 104*.
For CN1CCC(OC(=O)c2ccccc2)CC1 the results were CHOP UPR activ 0, Mdm2 MdmX PPI -1, CSC inhib 16, T cruzi inh 60*, UPR XBP1 act -3 and Beta cell apopt -2.
Cc1cc2nc(-c3ccc[nH]c3=O)[nH]c2cc1C was read as CHOP UPR activ -7, Mdm2 MdmX PPI -4, CSC inhib 64, T cruzi inh 2, UPR XBP1 act -8 and Beta cell apopt 78*.
O=S(=O)(c1cccs1)N1CCN(CCOc2ccc(Cl)cc2)CC1 was read as CHOP UPR activ -1, Mdm2 MdmX PPI 14, CSC inhib 24, UPR XBP1 act -5 and Beta cell apopt -6.
O=C(CN1C(=O)NC2(CCCC2)C1=O)Nc1ccc(F)c(Cl)c1 was read as CHOP UPR activ -2, Mdm2 MdmX PPI 13, CSC inhib -17, T cruzi inh -1, UPR XBP1 act -2 and Beta cell apopt -4.
For O=C(COC(=O)c1cn(-c2ccccc2)nc1-c1ccccc1)c1cccc([N+](=O)[O-])c1 the results were CHOP UPR activ 10, Mdm2 MdmX PPI 0, CSC inhib 42, T cruzi inh 20, UPR XBP1 act 2 and Beta cell apopt 102*.
Screening CN(C)CCCN(C(=O)COc1ccccc1)c1nc2cc3c(cc2s1)OCO3 returned CHOP UPR activ -1, Mdm2 MdmX PPI -10, CSC inhib -4, T cruzi inh 39, UPR XBP1 act -3 and Beta cell apopt -7.
`CCOc1ccc(C(=O)NCC(=O)OCc2cc(C(C)=O)ccc2OC)cc1` gave CHOP UPR activ -4, Mdm2 MdmX PPI -8, CSC inhib -9, T cruzi inh 0, UPR XBP1 act 0 and Beta cell apopt -6.
For Cc1cc(N/N=C\c2ccccc2)nc(-c2ccccc2O)n1 the results were CHOP UPR activ 3, Mdm2 MdmX PPI 1, CSC inhib 53, T cruzi inh 52, UPR XBP1 act 0 and Beta cell apopt 19.
CCCNc1nc(NCC)nc(OC)n1 was read as CHOP UPR activ 0, Mdm2 MdmX PPI 3, CSC inhib -7, T cruzi inh 4, UPR XBP1 act -1 and Beta cell apopt 8.
For C/C(=N\Nc1cccc(Cl)c1)C1(C)N(O)C(C)(C)C(c2ccco2)=[N+]1[O-] (centres undefined) the results were CHOP UPR activ 3, Mdm2 MdmX PPI 5, CSC inhib 84*, T cruzi inh 37, UPR XBP1 act 0 and Beta cell apopt 7.
Cc1ccc(NS(=O)(=O)c2ccc(N3CCN(c4ccc(O)cc4)CC3)c([N+](=O)[O-])c2)c(C)c1 was read as CHOP UPR activ 1, Mdm2 MdmX PPI 17, CSC inhib 83*, T cruzi inh 10, UPR XBP1 act 1 and Beta cell apopt 20.
Screening O=C(NCc1ccco1)c1nc2ccccc2s1 returned CHOP UPR activ 6, Mdm2 MdmX PPI 3, CSC inhib -4, T cruzi inh -12, UPR XBP1 act 0 and Beta cell apopt -5.
`Cc1ccc(S(=O)(=O)N(CC(=O)Nc2ccc(Cl)c([N+](=O)[O-])c2)C2CCCCC2)cc1` gave CHOP UPR activ 3, Mdm2 MdmX PPI 39, CSC inhib 22, T cruzi inh 59*, UPR XBP1 act -2 and Beta cell apopt 42.
Screening S=c1nc[nH]c2nc[nH]c12 returned CHOP UPR activ 0, Mdm2 MdmX PPI 29, CSC inhib 84*, T cruzi inh inconclusive, UPR XBP1 act -6 and Beta cell apopt -2.
For C/C(Cc1ccccc1)=N\NC(=O)CNC(=O)COc1ccccc1 the results were CHOP UPR activ 0, Mdm2 MdmX PPI -3, CSC inhib -4, T cruzi inh 12, UPR XBP1 act -1 and Beta cell apopt -8.
